The values below come from ChEMBL document CHEMBL4033794, “Discovery of Trifluoromethyl Glycol Carbamates as Potent and Selective Covalent Monoacylglycerol Lipase (MAGL) Inhibitors for Treatment of Neuroinflammation” (J Med Chem, 2018).

Broadly, the clearance is the volume of plasma or blood freed of the substance per unit of time.

This series can be described thus: Plasma clearance in Wistar Hannover rat at 1 mg/kg, iv administered as bolus dose via jugular vein cannula measured up to 24 hrs post dose by HPLC-MS/MS analysis. It is filed as ADME, organism-based. The procedure, abridged:
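Rats (n = 2) given 1 mg/kg IV bolus via jugular vein cannula, solution in 3% DMA/10% Solutol HS15/10% Miglyol/77% of 20% SBECD in water, 1 mL/kg. Carotid cannula blood pre-dose and 0.083–24 h; plasma by HPLC-MS/MS; non-compartmental analysis.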

In the case of `O=C(O[C@H](CO)C(F)(F)F)N1C[C@@H]2[C@H](C1)[C@H]2c1ccn(-c2ccc(F)cc2)n1`, the clearance stood at 61 mL/min/kg.
